# Reference: ChEMBL document CHEMBL1137633, “2,N6-disubstituted adenosine analogs with antitrypanosomal and antimalarial activities” (Antimicrob Agents Chemother, 2007)
# Calls of active or inactive are those of the source. The rule behind the calls is not given here.
# How the values were obtained:
# Plasmodium falciparum = assay: Antiplasmodial activity against chloroquine and pyrimethamine-resistant Plasmodium falciparum K1 […] by reporter dye assay; assay type: functional, organism-based
# [1] = Cytotoxicity against HEK293T cells after 16 hrs by alamar blue staining; assay type: cell-based; conditions: Homo sapiens, HEK-293T
# Procedure, shortened: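 HEK 293T cells were seeded at 3×10^4/well in DMEM with 10% newborn bovine serum, 2 mM L-glutamax and 1% penicillin-streptomycin, and left to adhere for 3 h at 37°C under 5% CO2. Medium with serial drug dilutions (500 to 0.24 μM in the added medium) was then given for 16 h. Resazurin followed for a further 24 h, read by fluorescence (ex 530/em 590 nm). IC50 values came from ≥3 independent experiments.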
# [2] = tested on: Trypanosoma brucei rhodesiense; assay: Trypanocidal activity against Trypanosoma brucei rhodesiense STIB 900 […] by reporter dye assay; assay type: functional, organism-based
# Trypanosoma cruzi = assay: Trypanocidal activity against Trypanosoma cruzi Tulahuen C4 trypomastigotes infected in mouse macrophage by reporter dye assay; assay type: functional, organism-based
# Leishmania donovani = assay: Antileishmanial activity against Leishmania donovani MHOMET-67/L82 amastigotes infected in mouse macrophage by reporter dye assay; assay type: functional, organism-based
# L6 = assay: Cytotoxicity against rat L6 cells; assay type: cell-based
# [3] = Inhibition of Trypanosoma brucei brucei 427 P2 transporter-mediated [3H]adenosine uptake by fluid scintillation counting in presence of 100 uM inosine
# [4] = tested on: Trypanosoma brucei brucei; assay: Inhibition of Trypanosoma brucei brucei 427 P1 transporter-mediated [3H]adenosine uptake by fluid scintillation counting in presence of 100 uM adenine
# Leishmania major [5] = assay: Leishmanicidal activity against Leishmania major promastigotes by alamar blue fluorescent dye assay; assay type: functional; conditions: read-out: ED50 (the source's name)
# [6] = tested on: Trypanosoma brucei brucei; assay: Trypanostatic activity against Trypanosoma brucei brucei s427 by alamar blue fluorescent dye assay; assay type: functional; conditions: read-out: ED50 (the source's name)
# Leishmania mexicana = assay: Antiprotozoal activity against axenic Leishmania mexicana amastigotes by alamar blue fluorescent dye assay; assay type: functional, organism-based
# [7] = tested on: Trypanosoma brucei brucei; assay: Trypanocidal activity against Trypanosoma brucei brucei s427 by alamar blue fluorescent dye assay; assay type: functional; conditions: read-out: ED50 (the source's name)
# Leishmania major [8] = assay: Leishmanistatic activity against Leishmania major promastigotes by alamar blue fluorescent dye assay; assay type: functional; conditions: read-out: ED50 (the source's name)
# [9] = tested on: Trypanosoma brucei brucei; assay: Biphasic antitrypanosomal activity against Trypanosoma brucei brucei s427 by alamar blue fluorescent dye assay; assay type: functional, organism-based
# [10] = Inhibition of [3H]hypoxanthine uptake at Trypanosoma brucei brucei 427 H2 transporter expressed in human erythrocytes by fluid scintillation counting; assay type: cell-based
SMILES,IC50 (Plasmodium falciparum) [µM],IC50 [2] [µM],IC50 (Trypanosoma cruzi) [µM],IC50 (Leishmania donovani) [µM],IC50 (L6) [µM],other results
OC[C@H]1O[C@@H](n2cnc3c(NC4CCCCCC4)nc(NC4CCCC4)nc32)[C@H](O)[C@@H]1O,8.95,0.71,–,–,–,IC50 [1]: > 500 µM
OC[C@H]1O[C@@H](n2cnc3c(NC45CC6CC(CC(C6)C4)C5)nc(N4CCCC4)nc32)[C@H](O)[C@@H]1O,6.2,34.1,–,–,–,–
CCN(CC)CCCC(C)Nc1ccnc2cc(Cl)ccc12 (configuration not stated) [CHLOROQUINE],–,–,< 30,< 30,–,–
OC(c1cc(C(F)(F)F)nc2c(C(F)(F)F)cccc12)C1CCCCN1 (configuration not stated) [MEFLOQUINE],–,–,< 30,< 30,4.76,–
OC[C@H]1O[C@@H](n2cnc3c(NCc4cccc5ccccc45)nc(NCCC(c4ccccc4)c4ccccc4)nc32)[C@H](O)[C@@H]1O,1.76,24.1,–,–,–,–
OC[C@H]1O[C@@H](n2cnc3c(NCCC(c4ccccc4)c4ccccc4)nc(NCc4cccc5ccccc45)nc32)[C@H](O)[C@@H]1O,1.56,17.3,–,–,–,–
Nc1ncnc2c1ncn2[C@H]1C[C@H](O)[C@@H](CO)O1 [DEOXYADENOSINE],–,–,–,–,–,Ki [3]: 0.23 µM; inhibition [4]: inactive
OC[C@H]1O[C@@H](n2cnc3c(Nc4ccccc4)nc(NCCOCc4ccccc4)nc32)[C@H](O)[C@@H]1O,7.38,8.43,< 30,< 30,53.8,–
OC[C@H]1O[C@@H](n2cnc3c(NC4CCCC4)nc(NC4CCCC4)nc32)[C@H](O)[C@@H]1O,> 10,0.4,–,–,97.3,EC50 (Leishmania major [5]): 9.07 µM; Ki [3]: 20 µM; IC50 [1]: > 500 µM; EC50 [6]: 166 nM; inhibition [4]: inactive; IC50 (Leishmania mexicana): 9.01 µM; EC50 [7]: 15.7 µM; EC50 (Leishmania major [8]): 10 nM
OC[C@H]1O[C@@H](n2cnc3c(Nc4ccccc4)nc(NCCC4CNc5ccccc54)nc32)[C@H](O)[C@@H]1O (some centres not stated),5.55,18.8,< 30,< 30,13.2,–
OC[C@H]1O[C@@H](n2cnc3c(NC4CCCC4)nc(NC4CC4)nc32)[C@H](O)[C@@H]1O,> 10,1.43,–,–,–,IC50 [1]: > 500 µM
N=C(N)c1ccc(/N=N/Nc2ccc(C(=N)N)cc2)cc1 [DIMINAZENE],–,–,–,–,–,IC50 [9]: 107 nM
OC[C@H]1O[C@@H](n2cnc3c(NCCC(c4ccccc4)c4ccccc4)nc(NCCc4cnc[nH]4)nc32)[C@H](O)[C@@H]1O,8.17,71.5,< 30,< 30,–,–
OC[C@H]1O[C@@H](n2cnc3c(NC4CCCCC4)nc(NC4CCCCC4)nc32)[C@H](O)[C@@H]1O,9.62,7.26,–,–,–,–
OC[C@H]1O[C@@H](n2cnc3c(Nc4ccccc4)nc(NCCc4cnc[nH]4)nc32)[C@H](O)[C@@H]1O,> 10,76.3,< 30,< 30,–,–
OC[C@H]1O[C@@H](n2cnc3c(NC4CCCC4)nc(NCCOCc4ccccc4)nc32)[C@H](O)[C@@H]1O,> 10,4.19,< 30,< 30,78.8,–
OC[C@H]1O[C@@H](n2cnc3c(NCCC4CNc5ccccc54)nc(NCCC4CNc5ccccc54)nc32)[C@H](O)[C@@H]1O (some centres not stated),2.46,26.5,–,–,–,–
OC[C@H]1O[C@@H](n2cnc3c(NCc4cccc(I)c4)nc(NC4CCCC4)nc32)[C@H](O)[C@@H]1O,> 10,5.44,< 30,< 30,51.7,–
COc1nc(Nc2ccccc2)c2ncn([C@@H]3O[C@H](CO)[C@@H](O)[C@H]3O)c2n1,> 10,83.3,< 30,< 30,–,–
OC[C@H]1O[C@@H](n2cnc3c(NC4CCCC4)nc(NCCc4cnc[nH]4)nc32)[C@H](O)[C@@H]1O,> 10,37.8,< 30,< 30,–,–
COc1nc(NC2CCCC2)c2ncn([C@@H]3O[C@H](CO)[C@@H](O)[C@H]3O)c2n1,> 10,32.9,< 30,< 30,51.6,–
OC[C@H]1O[C@@H](n2cnc3c(Nc4ccccc4)nc(NC4CCCC4)nc32)[C@H](O)[C@@H]1O,6.06,2.06,< 30,< 30,36.3,–
c1nc2nc(NC3CCCC3)nc(NC3CCCC3)c2[nH]1,–,–,–,–,–,EC50 (Leishmania major [5]): 15.1 µM; Ki [10]: 33.4 µM; EC50 [6]: 26 nM; IC50 (Leishmania mexicana): 15.2 µM; EC50 [7]: 23.4 µM; EC50 (Leishmania major [8]): 15 nM
